Results: publication PMC3204611 (Cancer prevention research (Philadelphia, Pa.), 2010)
Entries after “also recorded” stand apart in the source; their conditions may differ. Where two headings read alike, the source gives them in different places.

How the values were obtained:
[1] = rats, 7 days, cited from earlier work
RAR = details: relative to 9-cis-RA and other RA; cited from earlier work
colony formation = details: 0.1 μmol/L (29 ng/mL); cited from earlier work
[2] = test system: KLF4-mediated tumor initiation; details: cited from earlier work
[3] = test system: N-methyl-N-nitrosourea (MNU)-induced mammary cancer; details: cited from earlier work; for average tumors per animal: controls 6.0
[4] = test system: human breast cancer cells; details: cited from earlier work
[5] = Stability of 9cUAB30 in spiked human plasma and urine stored at -70 °C; assay type: in vitro ADME
Outline: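 Blank human plasma and urine were spiked from a 1 μg/mL stock standard to 10 and 40 ng/mL (plasma, urine) and 100 ng/mL (urine only), then held at -70 °C for 12 weeks. Samples were run in triplicate by LC-MS/MS after liquid-liquid extraction with 9-cis-RA as internal standard. LLOQ was 1.56 ng/mL.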

Human hepatocytes = details: treatment up to 50 μmol/L; cited from earlier work
[6] = doses significantly higher than needed for chemopreventive activity; cited from earlier work
[7] = Toxicity / adverse events; assay type: in vivo, human
Outline: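 Healthy adults aged 18-65 years took one oral dose (5, 10 or 20 mg) in the morning on an empty stomach. Dose cohorts were escalated in sequence and subjects stayed 24 h as inpatients. Toxicity was assessed on day 8, with contact on day 30, and graded by NCI-CTCAE. Serum TG was taken at screening, 24 h and day 8. Dose versus TG change was tested by Jonckheere-Terpstra.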

[8] = Single-dose pharmacokinetics of 9cUAB30 in healthy volunteers; assay type: in vivo, human
[9] = single dose 5, 10 or 20 mg, 14 subjects
[10] = single dose 5, 10 or 20 mg, all subjects n = 14

CC1=C(/C=C/C(C)=C\C=C\C(C)=C\C(=O)O)C(C)(C)CCC1 [9-cis-RA, 9-cis-retinoic acid, reference compound]
increase of serum TGs compared to untreated controls ([1]; 60 mg/kg of diet): 5 fold

CC(=C/C=C/C(C)=C/C(=O)O)/C=C1\CCCc2ccccc21 [9cUAB30, (2E,4E,6Z,8E)-8-(3′,4′-Dihydro-1′(2′H)-naphthalen-1′-ylidene)-3,7-dimethyl-2,4,6-octatrienoic Acid]
RAR-binding activity (RAR): little or no RAR-binding activity | colony formation, % of untreated cells (colony formation): 62% | concentration required to prevent KLF4-mediated tumor initiation [2]: 1 µmol/L | concentration required to prevent KLF4-mediated tumor initiation ([2]; printed conversion of 1 μmol/L): 294 ng/mL | effect on serum TG levels ([1]; 200 or 800 mg/kg of diet): did not affect serum TG levels | decrease of MNU-induced mammary cancer incidence compared to controls ([3]; 200 mg/kg/d diet): 63% | average tumors per animal ([3]; 9cUAB30 150 mg/kg of diet): 4.3 tumors per animal | cell proliferation [4]: significant inhibition of cell proliferation | stability in plasma ([5]; human plasma, −70 °C, 10 and 40 ng/mL): stable for 12 weeks | stability in urine ([5]; human urine, −70 °C, 10, 40 and 100 ng/mL): stable for 12 weeks | cytotoxicity (Human hepatocytes): no signs of cytotoxicity | toxicity in animal models [6]: toxicity was not reported | patients with grade 2 toxicity ([7]; 10-mg dose level, 6 subjects): 1 | Mean TG levels ([7]; day 8, all subjects, screening 116 ± 34.8): 114 ± 44.5 | change in TG levels from baseline ([7]; differences between the treatment groups 5, 10, 20 mg): not statistically significant; also recorded: did not significantly increase change in serum TGs | subjects with ≥ grade 2 toxicity ([7]; dose level 5 mg): No subjects | subjects with ≥ grade 2 toxicity ([7]; dose level 20 mg): No subjects | grade 3 or 4 toxicities [7, 9]: no grade 3 or 4 toxicities reported | patients experiencing grade 2 toxicity [7, 9]: 1 | tolerability [7, 9]: well tolerated | Diarrhea, Grade II, patients (%) [7, 10]: 0 | Dizziness, Grade I, patients (%) [7, 10]: 0 | Elevated chloride, Grade II, patients (%) [7, 10]: 0 | Elevation in cholesterol, Grade II, patients (%) [7, 10]: 0 | Elevation in triglycerides, Grade II, patients (%) [7, 10]: 0 | Fatigue, Grade I, patients (%) [7, 10]: 0 | Headache, Grade II, patients (%) [7, 10]: 0 | Nasal congestion, Grade II, patients (%) [7, 10]: 0 | Nausea and vomiting, Grade I, patients (%) [7, 10]: 0 | Reduced hemoglobin, Grade II, patients (%) [7, 10]: 0 | dose required to achieve maximal concentrations of 0.294 μg/mL ([8]; assuming 1 compartment, first-order elimination, extrapolated from 20-mg dose): 60 mg | CL renal ([8]; human, urine and plasma, po): 0.3 to 1.72 mL/min | oral availability ([8]; single oral dose, fasted healthy volunteers): orally available

CC/C(=C(\c1ccccc1)c1ccc(OCCN(C)C)cc1)c1ccccc1 [tamoxifen, reference compound]
average tumors per animal ([3]; tamoxifen 0.4 mg/kg of diet): 4.6 tumors per animal
